The values below come from PMC3143825 (Bioorganic & medicinal chemistry, 2011).

Test [1] relates to Hsp90 from SKBr3 cellular extracts. In words: Fluorescence polarization. The class given is binding. The settings on record: for IC50: read-out: IC50, binding affinity for Hsp90, Hsp90 from SKBr3 cellular extracts, displacement of GM-cy3B (6 nM), 4°C, 24 h.
Test [2] concerns the target Cell surface Hsp90 in MV4-11 leukemia cells (Homo sapiens, UniProt P07900). In words: Flow cytometry detection of cell surface Hsp90. The settings on record: MV4-11 cells, 2 h at 37°C, SA-PE staining; D-biotin as control. The test is classed as cell-based.
The test system of test [3] is c-Kit and IGF-IR in MDA-MB-468 cells. The class given is cell-based. The settings on record: 5 μM, 24 h. In outline: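 MDA-MB-468 breast cancer cells kept in DME/F12 with 10% FBS, 1% L-glutamine and 1% penicillin/streptomycin at 37°C under 5% CO₂. Grown to 60–70% confluence, then exposed to test compound for 24 h. Lysed in 50 mM Tris pH 7.4, 150 mM NaCl, 1% NP-40. 10–50 μg protein run on SDS-PAGE and blotted to nitrocellulose. Probed with anti-IGF-IR (1:1000) and anti-c-Kit (1:200), then HRP secondary (1:3000), with ECL detection.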

Molecules are shown by their SMILES.

In the case of `Nc1ncnc2c1nc(Sc1cc3c(cc1I)OCO3)n2CCCNCCOCCOCCOCCNC(=O)CCCC[C@@H]1SC[C@@H]2NC(=O)N[C@@H]21` [Compound 7], in test [1], the IC50 is 67.1 nM. The “detection of cell surface Hsp90” value in test [2] was “can detect Hsp90 expression on the surface of leukemia cells”.
Turning to `CCNC(=O)c1noc(-c2cc(C(C)C)c(O)cc2O)c1-c1ccc(CNCCCCCCN)cc1` [Compound 10, 4-(4-((6-Aminohexylamino)methyl)phenyl)-5-(2,4-dihydroxy-5-isopropylphenyl)-N-ethylisoxazole-3-carboxamide], the IC50 in test [1] amounted to 7 nM.
As to `CC1(C)CC(=O)c2c(C(F)(F)F)nn(-c3ccc(C(N)=O)c(N[C@H]4CC[C@H](N)CC4)c3)c2C1` [Compound 18, 2-(trans-4-Aminocyclohexylamino)-4-(6,6-dimethyl-4-oxo-3-(trifluoromethyl)-4,5,6,7-tetrahydro-1H-indazol-1-yl)benzamide], in test [1] (FP assay, SKBr3 extract), the “fold loss in potency as compared to SNX-2112” value is recorded as approximately 14 fold. Also, the IC50 in test [1] is 210 nM.
As to `CC1(C)CC(=O)c2c(C(F)(F)F)nn(-c3ccc(C(N)=O)c(N[C@H]4CC[C@H](NC(=O)CCCCCN)CC4)c3)c2C1` [Compound 20, 2-(trans-4-(6-Aminohexanamido)cyclohexylamino)-4-(6,6-dimethyl-4-oxo-3-(trifluoromethyl)-4,5,6,7-tetrahydro-1H-indazol-1-yl)benzamide], the IC50 in test [1] amounted to 24.7 nM.
The same measure, in the same setting: the value for `CCNC(=O)c1noc(-c2cc(C(C)C)c(O)cc2O)c1-c1ccc(CN2CCOCC2)cc1` [NVP-AUY922, reference compound] was 4.1 nM.
With `CC(C)NCCCn1c(Sc2cc3c(cc2I)OCO3)nc2c(N)ncnc21` [PU-H71, reference compound], the IC50 in test [1] amounted to 22.4 nM. The “steady-state levels of c-Kit and IGF-IR” value in test [3] is “reduction in the steady-state levels”.
